Screens: PubChem BioAssay, Broad Institute
GASC1 inh: KDM4C (human) demethylase inhibition; inhibition, % at 12.5 µM; Q9H3R0; GST-KDM4C 2-372, H3K9me3 peptide, LANCE TR-FRET; actives 0.15% (n = 96,000);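 active means mean replicate inhibition above about 25%, with at least 55% of replicates also reaching it, limit read from the data, passing the limit was not always enough; inconclusive means only one of those two conditions met; inactive means neither condition met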
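Test system: N-terminal GST-fused human GASC-1 (KDM4C) fragment, residues 2-372; quantity: GASC-1 enzyme at 10 nM final in reaction; dosing: single dose; schedule: 30 min demethylation and 1 h detection at room temperature; signal: LANCE TR-FRET, excitation 340 nm, emissions 618 and 671 nm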
IDH1 mut inh: IDH1 R132H (human) inhibition | O75874 | IDH1 R132H reductase, diaphorase/resazurin fluorescence, 60 min | inhibition, % at 10 µM | actives 0.18% (n = 70,000); in the data active means inhibition above about 34%; inconclusive means no clear call, values can overlap the other calls; inactive means below about 11%
Target sequence (O75874 whole entry R132H): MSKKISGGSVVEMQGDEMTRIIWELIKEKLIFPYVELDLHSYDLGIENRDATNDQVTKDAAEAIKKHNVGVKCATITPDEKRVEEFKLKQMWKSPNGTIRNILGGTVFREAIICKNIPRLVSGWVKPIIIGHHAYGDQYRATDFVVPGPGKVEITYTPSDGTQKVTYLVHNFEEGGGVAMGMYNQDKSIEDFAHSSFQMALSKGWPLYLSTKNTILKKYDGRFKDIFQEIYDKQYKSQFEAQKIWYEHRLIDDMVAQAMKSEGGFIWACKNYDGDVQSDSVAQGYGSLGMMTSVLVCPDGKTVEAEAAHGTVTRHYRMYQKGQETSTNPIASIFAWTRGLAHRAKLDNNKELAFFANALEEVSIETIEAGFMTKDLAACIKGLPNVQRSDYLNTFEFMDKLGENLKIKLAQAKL
T cruzi growth-1: T. cruzi proliferation inhibition; T. cruzi beta-gal in NIH3T3, GalScreen luminescence, 90 h; inhibition, % at 8.34 µM; actives 5.9% (n = 77,000); AID 624255;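 active means mean inhibition above about 93%, with at least 55% of replicates each passing it, limit read from the data, passing the limit was not always enough; inconclusive means only one of those two conditions holds; inactive means neither condition holds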
T cruzi growth-2: Trypanosoma cruzi proliferation inhibition; shares compounds with T cruzi growth-1; T. cruzi beta-gal in NIH3T3, GalScreen luminescence, 90 h; inhibition, % at 8.35 µM; actives 72% (n = 5,600); AID 651739;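 active means mean replicate inhibition above about 95% and at least 55% of replicates individually reaching it, limit read from the data; inconclusive means only one of the two criteria is met; inactive means neither criterion is met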
T cruzi growth-3: Trypanosoma cruzi proliferation inhibition; actives 21% (n = 5,600); AID 651740; T. cruzi beta-gal in NIH3T3, GalScreen luminescence, 90 h; inhibition, % at 2.09 µM; shares compounds with T cruzi growth-1;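 active means mean inhibition above about 95%, with at least 55% of replicates also reaching it, limit read from the data; inconclusive means meets just one of the two conditions; inactive means meets neither condition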
NIH3T3 tox: kills mouse NIH/3T3 fibroblasts; shares compounds with T cruzi growth-1; NIH/3T3 viability, CellTiter-Glo ATP luminescence, 90 h; cytotoxicity (signal decrease), % at 8.35 µM; actives 14% (n = 5,600);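 active means mean signal decrease across replicates above about 35% based on untreated-well scatter, with enough replicates individually passing, limit read from the data; inconclusive means no rule stated though some were filed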
NIH3T3 tox 2: NIH/3T3 (mouse) viability loss | AID 651744 | NIH/3T3 viability, CellTiter-Glo ATP luminescence, 90 h | inhibition, % at 24.9 µM | shares compounds with T cruzi growth-1 | actives 56% (n = 5,600);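 active means mean loss of cell viability signal at or above a set limit, and enough replicates individually reaching it; inconclusive means meets only the mean limit or only the replicate share; inactive means meets neither condition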
Numbers stand for hits; . = inactive; ? = inconclusive; / = no result given. The entries come from a sample that favours hits as a whole.

SMILES	GASC1 inh	IDH1 mut inh	T cruzi growth-1	T cruzi growth-2	T cruzi growth-3	NIH3T3 tox	NIH3T3 tox 2
N#C[C@@H]1[C@@H](c2ccc(C#Cc3ccccc3F)cc2)[C@H](CO)N1C(=O)C1CCCC1	.	/	/	/	/	/	/
COc1cc(NC(=O)CSc2ncnc3sc4c(c23)CCCC4)cc(OC)c1	/	.	/	/	/	/	/
COc1ccccc1CNC(=O)C[C@H]1C[C@@H]2c3cc(NC(=O)NC4CCCC4)ccc3O[C@@H]2[C@@H](CO)O1	.	.	109.0	.	.	.	.
O=C(CC1(O)C(=O)N(CCc2ccccc2)c2ccc(Br)cc21)c1ccncc1 (centres undefined)	/	.	/	/	/	/	/
COc1ccc(S(=O)(=O)N(C)C[C@H]2Oc3c(NC(=O)c4nc5ccccc5s4)cccc3C(=O)N([C@@H](C)CO)C[C@H]2C)cc1	.	/	.	/	/	/	/
C[C@@H]1CCCCO[C@H](CN(C)S(=O)(=O)c2ccccc2)[C@H](C)CN([C@H](C)CO)C(=O)c2cc(NC(=O)Nc3ccc(C(F)(F)F)cc3)ccc2O1	.	.	.	/	/	/	/
CC(C)NC(=O)N(C)C[C@@H]1Oc2cc(-c3ccncc3)ccc2S(=O)(=O)N([C@@H](C)CO)C[C@H]1C	.	.	110.9	.	.	.	.
CC(C)NC(=O)N(C)C[C@H]1Oc2cc(-c3ccccc3)ccc2S(=O)(=O)N([C@H](C)CO)C[C@H]1C	.	.	.	/	/	/	/
C/C=C/c1ccc([C@@H]2[C@H](CN(C)S(=O)(=O)c3ccccc3)N[C@@H]2CO)cc1	.	/	108	.	.	.	37
CCS(=O)(=O)Nc1ccc2c(c1)C(=O)N(C)[C@@H]1CC[C@@H](CC(=O)N[C@H]3CCN(Cc4ccccc4)C3)O[C@@H]1CO2	.	/	.	/	/	/	/
CCCC#Cc1ccc2c(c1)O[C@@H](CN(C)Cc1ccccn1)[C@H](C)CN([C@H](C)CO)S2(=O)=O	.	.	?	97	.	69	105
C[C@@H]1CN([C@@H](C)CO)C(=O)c2cc(NC(=O)Nc3cccc4ccccc34)ccc2O[C@@H](C)CCCCO[C@H]1CN(C)Cc1ccncc1	.	.	.	/	/	/	/
COc1cccc(NC(=O)C(C)NS(=O)(=O)c2ccc(Cl)cc2)c1 (centres undefined)	/	.	/	/	/	/	/
C[C@@H]1CCCCO[C@H](CN(C)C(=O)Nc2ccc(C(F)(F)F)cc2)[C@@H](C)CN([C@@H](C)CO)C(=O)c2cc(NC(=O)c3ccncc3)ccc2O1	.	.	.	/	/	/	/
CNC[C@@H]1Oc2cc(C#Cc3ccccc3)ccc2S(=O)(=O)N([C@H](C)CO)C[C@H]1C	.	.	/	/	/	/	/
Cc1ccc([N+](=O)[O-])cc1NC(=O)CSc1nnnn1-c1ccccc1	/	.	/	/	/	/	/
C[C@H]1CN([C@@H](C)CO)S(=O)(=O)c2ccc(/C=C/c3ccccc3)cc2O[C@H]1CN(C)CC1CC1	.	.	103	106	.	.	105
Cc1ccc(S(=O)(=O)Nc2ccc3c(c2)C(=O)N([C@@H](C)CO)C[C@@H](C)[C@H](CN(C)Cc2ccc(-c4ccccc4)cc2)O3)cc1	.	/	.	/	/	/	/
C[C@@H]1CCCCO[C@@H](CN(C)C(=O)Nc2ccc(C(F)(F)F)cc2)[C@H](C)CN([C@H](C)CO)C(=O)c2cc(NC(=O)NC3CCCCC3)ccc2O1	.	.	117	104	109	.	.
O=C(c1cccc(F)c1)N1CCCCN2[C@H](C1)[C@@H](c1ccc(/C=C/c3ccccc3)cc1)[C@@H]2CO	.	/	111.1	.	.	53.7	39.1
Cc1cc(OCc2nc3ccccc3s2)ccc1NC(=O)Nc1cccc(Cl)c1	/	.	/	/	/	/	/
O=C(Cn1c(-c2ccccn2)nc2ccccc21)NCc1ccccc1	/	.	/	/	/	/	/
COc1cc(NC(=O)CCCN2C(=O)c3ccccc3C2=O)cc(OC)c1	/	.	/	/	/	/	/
O=C1CC(c2ccccc2F)C2=C(CC(c3ccc(F)cc3)CC2=O)N1 (centres undefined)	/	.	/	/	/	/	/
CC(=O)Nc1ccc(NC(=O)CN(C)S(=O)(=O)c2ccccc2)cc1	/	.	/	/	/	/	/
COC(=O)c1ccc(NC(=O)CN(C)S(=O)(=O)c2cc(Cl)ccc2Cl)cc1	/	.	/	/	/	/	/
Cc1cc(SCC(=O)Nc2ccc(SC(F)F)cc2)nc2ccccc12	/	.	/	/	/	/	/
